ChEMBL document CHEMBL1132448, “Enantiospecific synthesis of 3-fluoromethyl-, 3-hydroxymethyl-, and 3-chloromethyl-1,2,3,4-tetrahydroisoquinolines as selective inhibitors of phenylethanolamine N-methyltransferase versus the alpha(2)-adrenoceptor” (J Med Chem, 1999)
pKi: −log10 of the molar value.

Legend:
[1] = target: T1, Adrenergic receptor alpha-2 (Rattus norvegicus, UniProt P22086+P19328+P22909); test: In vitro inhibition of [3H]clonidine binding at the alpha-2 adrenergic receptor.; format: protein assay
T1 sequence (P22086 whole entry): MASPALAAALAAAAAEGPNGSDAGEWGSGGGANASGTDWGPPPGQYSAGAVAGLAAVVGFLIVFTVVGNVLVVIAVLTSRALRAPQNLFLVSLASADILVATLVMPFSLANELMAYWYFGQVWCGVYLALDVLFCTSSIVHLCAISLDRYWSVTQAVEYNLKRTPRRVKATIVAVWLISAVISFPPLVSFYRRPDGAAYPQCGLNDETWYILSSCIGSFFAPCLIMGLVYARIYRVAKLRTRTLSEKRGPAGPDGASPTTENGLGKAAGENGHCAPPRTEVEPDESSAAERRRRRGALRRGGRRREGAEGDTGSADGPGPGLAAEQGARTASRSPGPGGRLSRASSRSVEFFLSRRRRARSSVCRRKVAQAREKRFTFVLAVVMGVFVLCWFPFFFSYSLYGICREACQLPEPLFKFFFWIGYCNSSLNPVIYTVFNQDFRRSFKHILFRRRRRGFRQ
T1 sequence (P19328 whole entry): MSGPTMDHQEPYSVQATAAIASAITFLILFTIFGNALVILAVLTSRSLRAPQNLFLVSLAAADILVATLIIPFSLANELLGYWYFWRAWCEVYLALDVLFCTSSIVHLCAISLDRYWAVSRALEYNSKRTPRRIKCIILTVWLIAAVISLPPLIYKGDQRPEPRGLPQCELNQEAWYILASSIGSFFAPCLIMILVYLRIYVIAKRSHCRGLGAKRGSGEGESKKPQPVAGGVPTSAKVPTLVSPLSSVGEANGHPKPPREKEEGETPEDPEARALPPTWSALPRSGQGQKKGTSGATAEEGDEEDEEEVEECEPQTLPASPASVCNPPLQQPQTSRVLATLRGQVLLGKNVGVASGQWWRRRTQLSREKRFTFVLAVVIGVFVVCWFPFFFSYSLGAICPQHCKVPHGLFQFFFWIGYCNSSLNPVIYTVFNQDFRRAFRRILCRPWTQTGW
T1 sequence (P22909 whole entry): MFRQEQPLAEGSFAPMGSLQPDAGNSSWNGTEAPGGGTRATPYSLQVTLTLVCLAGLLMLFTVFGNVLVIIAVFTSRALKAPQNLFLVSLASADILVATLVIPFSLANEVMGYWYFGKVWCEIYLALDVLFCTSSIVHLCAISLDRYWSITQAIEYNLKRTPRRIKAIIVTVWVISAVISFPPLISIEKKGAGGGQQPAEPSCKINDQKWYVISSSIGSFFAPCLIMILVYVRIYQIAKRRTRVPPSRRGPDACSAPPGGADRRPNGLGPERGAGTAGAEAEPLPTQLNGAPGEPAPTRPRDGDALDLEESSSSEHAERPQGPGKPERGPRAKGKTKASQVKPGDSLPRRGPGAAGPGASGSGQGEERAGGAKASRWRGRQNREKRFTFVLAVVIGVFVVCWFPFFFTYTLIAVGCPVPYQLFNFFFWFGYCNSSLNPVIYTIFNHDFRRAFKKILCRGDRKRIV
Procedure, shortened: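 Membranes from male Sprague-Dawley rat cortex, homogenized and washed in 50 mM Tris/HCl pH 7.7. Incubated with [3H]clonidine (final 2.0 nM) and various inhibitor concentrations, 1 mL final volume, 25 °C for 30 min. Terminated by vacuum filtration on GF/B filters and counted. Nonspecific binding defined with 2 µM phentolamine. IC50 by log-probit analysis; Ki = IC50/(1 + [clonidine]/KD).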

[2] = target: T2, Phenylethanolamine N-methyltransferase (Bos taurus, UniProt P10938); test: In vitro inhibition of PNMT (Phenylethanolamine N-Methyltransferase).
T2 sequence (P10938 whole entry): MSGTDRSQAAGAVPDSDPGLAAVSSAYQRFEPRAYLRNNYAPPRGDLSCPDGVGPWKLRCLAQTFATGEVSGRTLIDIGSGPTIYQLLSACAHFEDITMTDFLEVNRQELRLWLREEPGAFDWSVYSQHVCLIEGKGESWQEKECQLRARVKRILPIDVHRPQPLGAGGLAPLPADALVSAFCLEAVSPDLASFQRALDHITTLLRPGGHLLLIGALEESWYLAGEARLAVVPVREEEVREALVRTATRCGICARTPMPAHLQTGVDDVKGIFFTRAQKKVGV

[3] = Ratio of binding affinity of PNMT to alpha-2 receptors.

| SMILES | Ki [1] [µM] | pKi [2] | Selectivity [3] |
| --- | --- | --- | --- |
| ClC[C@H]1Cc2ccccc2CN1 | 2.3 | 5.46 | 0.66 |
| NS(=O)(=O)c1ccc2c(c1)CNC(CF)C2 (centres undefined) |  |  | 1000 |
| N#Cc1ccc2c(c1)CN[C@@H](CF)C2 | 360 | 6.01 | 370 |
| N#Cc1ccc2c(c1)CNC(CF)C2 (centres undefined) |  |  | 420 |
| FCC1Cc2ccc(Br)cc2CN1 (centres undefined) |  |  | 10 |
| O=[N+]([O-])c1ccc2c(c1)CN[C@@H](CF)C2 | 47 | 6.28 | 90 |
| O=[N+]([O-])c1ccc2c(c1)CN[C@H](CCl)C2 | 270 | 6.18 | 410 |
| CCC1Cc2ccccc2CN1 (centres undefined) |  |  | 0.028 |
| OC[C@H]1Cc2ccccc2CN1 |  |  | 7.9 |
| ClC[C@@H]1Cc2ccccc2CN1 | 6.6 | 4.92 | 0.55 |
| C[C@H]1Cc2ccc([N+](=O)[O-])cc2CN1 | 53 | 5.89 | 41 |
| C[C@H]1Cc2ccccc2CN1 | 5.7 | 4.42 | 0.15 |
| O=S(=O)(Nc1ccc(Cl)cc1)c1ccc2c(c1)CN[C@@H](CF)C2 | 97 | 6.55 | 350 |
| FC[C@@H]1Cc2ccc(Br)cc2CN1 | 17 | 6.33 | 36 |
| CC1Cc2ccccc2CN1 (centres undefined) |  |  | 0.36 |
| O=[N+]([O-])c1ccc2c(c1)CN[C@H](CF)C2 | 140 | 6.06 | 160 |
| N#Cc1ccc2c(c1)CN[C@H](CF)C2 | 580 | 5.46 | 170 |

| SMILES | Ki [1] [µM] | pKi [2] | Selectivity [3] |
| --- | --- | --- | --- |
| C[C@@H]1Cc2ccccc2CN1 | 0.49 | 6.00 | 0.49 |
| FC[C@@H]1Cc2ccccc2CN1 | 37 | 5.00 | 3.7 |
| NS(=O)(=O)c1ccc2c(c1)CNC(CO)C2 (centres undefined) |  |  | 4100 |
| O=[N+]([O-])c1ccc2c(c1)CN[C@@H](CCl)C2 | 100 | 6.33 | 210 |
| OC[C@H]1Cc2ccc(Br)cc2CN1 | 1.2 | 6.42 | 3.2 |
| OC[C@@H]1Cc2ccc(Br)cc2CN1 | 0.97 | 6.32 | 2 |
| FC[C@H]1Cc2ccc(Br)cc2CN1 | 3.1 | 6.29 | 6.1 |
| FCC1Cc2ccccc2CN1 (centres undefined) |  |  | 2.5 |
| OCC1Cc2ccccc2CN1 (centres undefined) |  |  | 6 |
| Clc1ccc2c(c1Cl)CNCC2 |  |  | 0.095 |
| O=S(=O)(Nc1ccc(Cl)cc1)c1ccc2c(c1)CN[C@H](CF)C2 | 101 | 5.72 | 53 |
| O=S(=O)(Nc1ccc(Cl)cc1)c1ccc2c(c1)CNC(CF)C2 (centres undefined) |  |  | 220 |
| OC[C@@H]1Cc2ccccc2CN1 |  |  | 1.1 |
| FC[C@H]1Cc2ccccc2CN1 | 2.9 | 6.16 | 4.2 |
| c1ccc2c(c1)CCNC2 |  |  | 0.35 |
| O=[N+]([O-])c1ccc2c(c1)CNC(CF)C2 (centres undefined) |  |  | 140 |
| C[C@@H]1Cc2ccc([N+](=O)[O-])cc2CN1 | 19 | 6.60 | 76 |
